ChEMBL document CHEMBL1122917, “Vinblastin-23-oyl amino acid derivatives: chemistry, physicochemical data, toxicity, and antitumor activities against P388 and L1210 leukemias” (J Med Chem, 1985)

Tests used:
[1] = tested on: Mus musculus; experiment: Number of survivors on 30th day at dose 5 mg/kg/day in 10 mice implanted with P388 leukemia cell line; 0 /10; format: functional
[2] = tested on: Mus musculus; experiment: Percent increase in life span of BDF1 mice after inoculation with P388 leukemia intraperitoneally at a dose of 4 mg/kg per day; conditions: P388, ip
[3] = tested on: Mus musculus; experiment: Number of survivors on 60th day at dose 4 mg/kg/day in 7 mice implanted with P388 leukemia cell line for 1,8,15 acheduled days form Exp-1; 0/10; format: functional
[4] = tested on: Mus musculus; experiment: Number of survivors on 30th day at dose 7 mg/kg/day in 9 mice implanted with P388 leukemia cell line; 1 /9; format: functional
[5] = tested on: Mus musculus; experiment: Number of survivors on 60th day at dose 11 mg/kg/day in 10 mice implanted with P388 leukemia cell line; 0/10; format: functional
[6] = tested on: Mus musculus; experiment: Number of survivors on 60th day at dose 8 mg/kg/day in 9 mice implanted with P388 leukemia cell line; 0/9; format: functional
[7] = tested on: Mus musculus; experiment: Percent increase in life span at dose 1.5 mg/kg/day in 10 mice implanted with P388 leukemia cell line; format: functional
[8] = tested on: Mus musculus; experiment: Number of survivors of DBA2 mice on 30th day after inoculation with L1210 leukemia cell line intraperitoneally at a dose of 1 mg/kg/day; 0/10; format: functional; conditions: route intraperitoneal
[9] = tested on: Mus musculus; experiment: Number of survivors of DBA2 mice on 30th day after inoculation with L1210 leukemia cell line intravenously at a dose of 1 mg/kg/day; 0/10; format: functional; conditions: route intravenous
[10] = tested on: Mus musculus; experiment: Number of survivors of DBA2 mice on 30th day after inoculation with L1210 leukemia cell line intravenously at a dose of 5.5 mg/kg/day; 0/10; format: functional; conditions: route intravenous
[11] = tested on: Mus musculus; experiment: Number of survivors of DBA2 mice on 60th day after inoculation with L1210 leukemia cell line intravenously at a dose of 5.5 mg/kg/day; 0/10; format: functional; conditions: route intravenous
[12] = tested on: Mus musculus; experiment: Number of survivors of BDF1 mice on 30th day after inoculation with P388 leukemia cell line intraperitoneally at a dose of 2.7 mg/kg/day; 0/11; conditions: route intraperitoneal
[13] = tested on: Mus musculus; experiment: Percent increase in life span of BDF1 mice after inoculation with P388 leukemia intraperitoneally at a dose of 2.7 mg/kg per day; conditions: P388, ip
[14] = tested on: Mus musculus; experiment: Percent increase in life span of DBA2 mice after inoculation with L1210 leukemia intravenously at a dose of 2 mg/kg per day; format: functional; conditions: route intravenous
[15] = tested on: Mus musculus; experiment: Number of survivors on 30th day at dose 1 mg/kg/day in 10 mice implanted with P388 leukemia cell line; 0/10; format: functional
[16] = tested on: Mus musculus; experiment: Number of survivors on 30th day at dose 0.5 mg/kg/day in 10 mice implanted with P388 leukemia cell line; 0/10; format: functional
[17] = tested on: Mus musculus; experiment: Percent increase in life span of DBA2 mice after inoculation with L1210 leukemia intravenously at a dose of 6.5 mg/kg per day; format: functional; conditions: route intravenous
[18] = tested on: Mus musculus; experiment: Number of survivors of DBA2 mice on 30th day after inoculation with L1210 leukemia cell line intravenously at a dose of 6.5 mg/kg/day; 0/10; format: functional; conditions: route intravenous
[19] = tested on: Mus musculus; experiment: Number of survivors of DBA2 mice on 60th day after inoculation with L1210 leukemia cell line intravenously at a dose of 1.5 mg/kg/day; 0/10; format: functional; conditions: route intravenous
[20] = tested on: Mus musculus; experiment: Number of survivors on 60th day at dose 8 mg/kg/day in 7 mice implanted with P388 leukemia cell line for 1,8.15 scheduled days from Exp-1; 0/9; format: functional
[21] = tested on: Mus musculus; experiment: Percent increase in life span of DBA2 mice after inoculation with L1210 leukemia intravenously at a dose of 10 mg/kg per day; format: functional; conditions: route intravenous
[22] = tested on: Mus musculus; experiment: Number of survivors on 60th day at dose 4 mg/kg/day in 10 mice implanted with P388 leukemia cell line; 0/9; format: functional
[23] = tested on: Mus musculus; experiment: Percent increase in life span at dose 6 mg/kg/day in 7 mice implanted with P388 leukemia cell line for 1,8,15 schedule days from Exp-2; format: functional
[24] = tested on: Mus musculus; experiment: Number of survivors on 30th day at dose 3 mg/kg/day in 9 mice implanted with P388 leukemia cell line; 0/10; format: functional
[25] = tested on: Mus musculus; experiment: Number of survivors on 30th day at dose 3 mg/kg/day in 10 mice implanted with P388 leukemia cell line; 0/10; format: functional
[26] = tested on: Mus musculus; experiment: Number of survivors on 30th day at dose 2.5 mg/kg/day in 10 mice implanted with P388 leukemia cell line; 0/10; format: functional
[27] = tested on: Mus musculus; experiment: Number of survivors of DBA2 mice on 60th day after inoculation with L1210 leukemia cell line intraperitoneally at a dose of 2.5 mg/kg/day; 0/10; format: functional; conditions: route intraperitoneal
[28] = tested on: Mus musculus; experiment: Number of survivors of DBA2 mice on 30th day after inoculation with L1210 leukemia cell line intravenously at a dose of 58 mg/kg/day; 0/10; format: functional; conditions: route intravenous
[29] = tested on: Mus musculus; experiment: Number of survivors on 60th day at dose 20 mg/kg/day in 10 mice implanted with P388 leukemia cell line; 0/10; format: functional
[30] = tested on: Mus musculus; experiment: Number of survivors on 30th day at dose 60 mg/kg/day in 10 mice implanted with P388 leukemia cell line 1,5,9 scheduled days; 9/9; format: functional
[31] = tested on: Mus musculus; experiment: Percent increase in life span at dose 70 mg/kg/day in 10 mice implanted with P388 leukemia cell line; format: functional
Outline: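 Female DBA2 mice inoculated iv on day 0 with 10^4 P388 cells; single iv treatment on day 1 with drug as sulfate salt in physiological saline. Survival followed; %ILS from all deaths and survivors as (T/C × 100) − 100, maximal MST 30 days; survivors counted on days 30 and 60. Most experiments confirmed three times.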

[32] = tested on: Mus musculus; experiment: Number of survivors of DBA2 mice on 30th day after inoculation with L1210 leukemia cell line intravenously at a dose of 45 mg/kg/day; 0/10; format: functional; conditions: route intravenous
[33] = tested on: Mus musculus; experiment: Percent increase in life span at dose 56 mg/kg/day in 10 mice implanted with P388 leukemia cell line; format: functional
[34] = tested on: Mus musculus; experiment: Number of survivors of DBA2 mice on 60th day after inoculation with L1210 leukemia cell line intravenously at a dose of 58 mg/kg/day; 0/10; format: functional; conditions: route intravenous
[35] = tested on: Mus musculus; experiment: Percent increase in life span of DBA2 mice after inoculation with L1210 leukemia intravenously at a dose of 60 mg/kg per day; format: functional; conditions: route intravenous
Outline: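 Female DBA2 mice inoculated iv on day 0 with 10^4 L1210 cells; drugs given iv as sulfate salts in physiological saline, mostly once on day 1. %ILS from all deaths and survivors as (T/C × 100) − 100; survivors scored on days 30 and 60.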

[36] = tested on: Mus musculus; experiment: Number of survivors on 30th day at dose 56 mg/kg/day in 10 mice implanted with P388 leukemia cell line; 4/10; format: functional
[37] = tested on: Mus musculus; experiment: Number of survivors of DBA2 mice on 30th day after inoculation with L1210 leukemia cell line intravenously at a dose of 55 mg/kg/day; 0/10; format: functional; conditions: route intravenous
[38] = tested on: Mus musculus; experiment: Number of survivors on 60th day at dose 65 mg/kg/day in 7 mice implanted with P388 leukemia cell line for 1,8,15 scheduled days in Exp-2; 0/10; format: functional

Compound: CC[C@]1(O)C[C@@H]2CN(CCc3c([nH]c4ccccc34)[C@@](C(=O)OC)(c3cc4c(cc3OC)N(C)[C@H]3[C@@](O)(C(=O)OC)[C@H](OC(C)=O)[C@]5(CC)C=CCN6CC[C@]43[C@@H]65)C2)C1 [VINBLASTINE]
- Survivors [1]: 0
- ILS at 4 mg/kg/day [2]: 0%
- Survivors [3]: 0
- Survivors [4]: 1
- Survivors [5]: 0
- Survivors [6]: 0

Compound: CC[C@]1(O)C[C@H]2CN(CCc3c([nH]c4ccccc34)[C@@](C(=O)OC)(c3cc4c(cc3OC)N(C=O)[C@H]3[C@@](O)(C(=O)OC)[C@H](OC(C)=O)[C@]5(CC)C=CCN6CC[C@]43[C@@H]65)C2)C1 [VINCRISTINE]
- ILS at 1.5 mg/kg/day [7]: 20.8%
- Survivors [8]: 0
- Survivors [9]: 0
- Survivors [10]: 0
- Survivors [11]: 0
- Survivors [12]: 0
- ILS at 2.7 mg/kg/day [13]: 64%
- ILS at 2 mg/kg/day [14]: 16%
- Survivors [15]: 0
- Survivors [16]: 0
- ILS at 6.5 mg/kg/day [17]: -37%
- Survivors [18]: 0
- Survivors [19]: 0

Compound: CCOC(=O)[C@@H](NC(=O)[C@@]1(O)[C@H](O)[C@]2(CC)C=CCN3CC[C@@]4(c5cc([C@@]6(C(=O)OC)C[C@H]7C[N@](CCc8c6[nH]c6ccccc86)C[C@](O)(CC)C7)c(OC)cc5N(C)[C@@]14C)[C@@H]32)[C@@H](C)CC
- Survivors [20]: 0
- ILS at 10 mg/kg/day [21]: 27%
- Survivors [22]: 0
- ILS at 6 mg/kg/day [23]: 200%

Compound: CC[C@]1(O)C[C@@H]2CN(CCc3c([nH]c4ccccc34)[C@@](C(=O)OC)(c3cc4c(cc3OC)N(C)[C@H]3[C@@](O)(C(N)=O)[C@H](O)[C@]5(CC)C=CCN6CC[C@]43[C@@H]65)C2)C1 [VINDESINE]
- Survivors [24]: 0
- Survivors [25]: 0
- Survivors [26]: 0
- Survivors [27]: 0

Compound: CCOC(=O)[C@H](Cc1c[nH]c2ccccc12)NC(=O)[C@@]1(O)[C@H](O)[C@]2(CC)C=CCN3CC[C@@]4(c5cc([C@@]6(C(=O)OC)C[C@H]7C[N@](CCc8c6[nH]c6ccccc86)C[C@](O)(CC)C7)c(OC)cc5N(C)[C@@]14C)[C@@H]32
- Survivors [28]: 0
- Survivors [29]: 0
- Survivors [30]: 9
- ILS at 70 mg/kg/day [31]: 160%
- Survivors [32]: 0
- ILS at 56 mg/kg/day [33]: 113%
- Survivors [34]: 0
- ILS at 60 mg/kg/day [35]: 58%
- Survivors [36]: 4
- Survivors [37]: 0
- Survivors [38]: 0
